Laboratory results reported in ChEMBL document CHEMBL1124979, “4-Heterocyclyloxy-2H-1-benzopyran potassium channel activators” (1990).

Organism: Rattus norvegicus
Experiment: Dose required to reduce mean blood pressure by 30 mmHg in spontaneously hypertensive rats
Assay type: functional
Settings: not given
Method in brief: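 Conscious male Okamoto SHR (280-330 g, baseline pressure >180 mmHg) fitted with an aortic catheter for continuous direct recording of mean arterial pressure over 3.5 h. Compounds active at the 1 mg/kg oral screen were given orally at 2-4 additional doses. Mean maximal falls were regressed linearly against log dose to derive ED30, the dose in […] lowering pressure by 30 mmHg.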

Question: With `Cn1nc(O[C@@H]2c3cc(C#N)ccc3OC(C)(C)[C@H]2O)ccc1=O` (stereo in doubt; 22a) as the molecule, how does the ED30 read?
Answer: 0.013 mg/kg

Same assay, conditions: Rattus norvegicus, Blood; read-out: ED30

Question: With `CCn1nc(O[C@@H]2c3cc(C#N)ccc3OC(C)(C)[C@H]2O)ccc1=O` as the molecule, how does the ED30 read?
Answer: 0.02 mg/kg

Question: With `CC1(C)Oc2ccc([N+](=O)[O-])cc2[C@@H](Oc2ccnc(O)c2)[C@@H]1O` as the molecule, how does the ED30 read?
Answer: 0.013 mg/kg

Question: For `CC1(C)Oc2ccc(C#N)cc2[C@@H](Oc2ccnc(O)c2)[C@@H]1O`, which ED30 is on record?
Answer: 0.006 mg/kg

Question: For `CC1(C)Oc2ccc(C#N)cc2C(N2CCCC2=O)C1O` (stereo unspecified) [CROMAKALIM], which ED30 is on record?
Answer: 0.11 mg/kg

Question: `Cn1nc(O[C@@H]2c3cc(C#N)ccc3OC(C)(C)[C@H]2O)ccc1=O` (stereo in doubt; 14a) was tested. Which ED30 did it give?
Answer: 0.018 mg/kg

Question: How did the ED30 turn out when `CC1(C)Oc2ccc(C#N)cc2C(Oc2ccc(=O)[nH]n2)C1O` (stereo unspecified) was run?
Answer: 0.014 mg/kg

Test system: Rattus norvegicus
Experiment: Antihypertensive activity measured by maximum fall in the mean blood pressure after an oral administration of 1 mg/kg in spontaneously hypertensive rats; NS= Did not lower the blood pressure significantly
Assay type: functional, organism-based
Design: dose 1 mg/kg
Settings: not given
Method in brief: (§1)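 Conscious, unrestrained male spontaneously hypertensive rats (Okamoto strain, 280-330 g, blood pressure >180 mmHg), N ≥ 3, given a single 1 mg/kg oral screening dose. Mean arterial pressure was recorded directly via an aortic catheter from 1 h before to 3.5 h after dosing. The value is the mean of the maximum individual falls over 3.5 h; a fall under 18 mmHg counted as not significant.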

Question: How did the BP turn out when `CC1(C)Oc2ccc(Br)cc2C(Oc2ccc(=O)[nH]n2)C1O` (stereo unspecified) was run?
Answer: Not significant

Question: How did the BP turn out when `CC1(C)Oc2ccc(C#N)cc2[C@H](Oc2ccc(=O)[nH]n2)[C@H]1O` was run?
Answer: Not significant

Question: How did the BP turn out when `CC1(C)Oc2ccc(C(=N)S)cc2[C@@H](Oc2ccnc(O)c2)[C@@H]1O` was run?
Answer: Not significant

Question: Which BP does the source give for `CC1(C)C=C(Oc2ccc(=O)[nH]n2)c2cc(C#N)ccc2O1` here?
Answer: Not significant

Question: With `CC1(C)Oc2ccc(C#N)cc2C(n2ccc(N)nc2=O)[C@@H]1O` (stereo partly specified) as the molecule, how does the BP read?
Answer: Not significant

Question: How did the BP turn out when `CC1(C)Oc2ccc(C#N)cc2[C@@H](Oc2cccnc2O)[C@@H]1O` was run?
Answer: Not significant

Question: `CC1(C)Oc2ccc(C#N)cc2[C@@H](Oc2cc(O)ncn2)[C@@H]1O` was tested. Which BP did it give?
Answer: Not significant

Question: `CC1(C)C=C(Oc2ccc(S)nn2)c2cc(C#N)ccc2O1` was tested. Which BP did it give?
Answer: Not significant

Question: For `CC1(C)C=C(Oc2ccnc(O)c2)c2cc(C#N)ccc2O1`, which BP is on record?
Answer: Not significant

Question: With `CC1(C)Oc2ccc(C(N)=S)cc2C(Oc2ccc(=O)[nH]n2)C1O` (stereo unspecified) as the molecule, how does the BP read?
Answer: Not significant

Question: How did the BP turn out when `CC1(C)Oc2ccc(C#N)cc2[C@@H](Oc2ccc(S)nn2)[C@@H]1O` was run?
Answer: Not significant

Question: Which BP does the source give for `CC1(C)Oc2ccc(C#N)cc2[C@@H](n2[nH]c(=O)ccc2=O)[C@@H]1O` here?
Answer: Not significant

Question: With `CC1(C)Oc2ccc(C#N)cc2[C@@H](Oc2cccnc2N)[C@@H]1O` as the molecule, how does the BP read?
Answer: Not significant

Question: How did the BP turn out when `Cn1nc(OC2=CC(C)(C)Oc3ccc(C#N)cc32)ccc1=O` was run?
Answer: Not significant

Question: For `COC(=O)c1ccc2c(c1)[C@@H](Oc1ccnc(O)c1)[C@H](O)C(C)(C)O2`, which BP is on record?
Answer: Not significant

Question: Which BP does the source give for `CC1(C)Oc2ccc(C#N)cc2C(n2ccc(N)cc2=O)[C@@H]1O` (stereo partly specified) here?
Answer: Not significant

Test system: Rattus norvegicus
Experiment: Antihypertensive activity measured by maximum fall in the mean blood pressure after an oral administration of 1 mg/kg in spontaneously hypertensive rats
Assay type: functional
Settings: not given
Method in brief: as §1

Question: With `CCn1nc(O[C@@H]2c3cc(C#N)ccc3OC(C)(C)[C@H]2O)ccc1=O` as the molecule, how does the BP read?
Answer: 127 mmHg

Question: How did the BP turn out when `CC1(C)Oc2ccc([N+](=O)[O-])cc2[C@@H](Oc2ccnc(O)c2)[C@@H]1O` was run?
Answer: 117 mmHg

Question: How did the BP turn out when `CC1(C)Oc2ccc(C#N)cc2[C@@H](Oc2ccnc(O)c2)[C@@H]1O` was run?
Answer: 104 mmHg

Question: With `CC1(C)Oc2ccc([N+](=O)[O-])cc2C(Oc2ccc(=O)[nH]n2)C1O` (stereo unspecified) as the molecule, how does the BP read?
Answer: 78 mmHg

Question: Which BP does the source give for `CC1(C)C=C(n2ccc(O)cc2=O)c2cc(C#N)ccc2O1` here?
Answer: 19 mmHg

Question: With `CC1(C)Oc2ccc(C#N)cc2C(N2CCCC2=O)C1O` (stereo unspecified) [CROMAKALIM] as the molecule, how does the BP read?
Answer: 78 mmHg

Question: With `Cn1ccc(O[C@@H]2c3cc(C#N)ccc3OC(C)(C)[C@H]2O)cc1=O` as the molecule, how does the BP read?
Answer: 83 mmHg

Question: `Cn1nc(O[C@H]2c3cc(C#N)ccc3OC(C)(C)[C@@H]2O)ccc1=O` was tested. Which BP did it give?
Answer: 19 mmHg

Question: How did the BP turn out when `CC(C)n1nc(O[C@@H]2c3cc(C#N)ccc3OC(C)(C)[C@H]2O)ccc1=O` was run?
Answer: 32 mmHg

Question: `CC1(C)Oc2ccc(C#N)cc2[C@@H](n2ccc(O)cc2=O)[C@@H]1O` was tested. Which BP did it give?
Answer: 28 mmHg

Question: Which BP does the source give for `CC(=O)Oc1ccn(C2=CC(C)(C)Oc3ccc(C#N)cc32)c(=O)c1` here?
Answer: 28 mmHg

Question: `CC1(C)Oc2ccc(C#N)cc2C(n2nc(N)ccc2=O)[C@@H]1O` (stereo partly specified) was tested. Which BP did it give?
Answer: 39 mmHg

Question: Which BP does the source give for `CC1(C)Oc2ccc(C#N)cc2[C@@H](Oc2ccc(O)nc2)[C@@H]1O` here?
Answer: 23 mmHg

Question: How did the BP turn out when `CC1(C)Oc2ccc(C#N)cc2C(Oc2ccc(=O)[nH]n2)C1O` (stereo unspecified) was run?
Answer: 129 mmHg

Question: How did the BP turn out when `CC(=O)OC1C(Oc2ccc(=O)[nH]n2)c2cc(C#N)ccc2OC1(C)C` (stereo unspecified) was run?
Answer: 97 mmHg

Question: Which BP does the source give for `COC(=O)c1ccc2c(c1)C(Oc1ccc(=O)[nH]n1)C(O)C(C)(C)O2` (stereo unspecified) here?
Answer: 18 mmHg

Same assay, conditions: 1 mg/kg

Question: Which BP does the source give for `Cn1nc(O[C@@H]2c3cc(C#N)ccc3OC(C)(C)[C@H]2O)ccc1=O` (stereo in doubt; 22a) here?
Answer: 151 mmHg

Question: Which BP does the source give for `Cn1nc(O[C@@H]2c3cc(C#N)ccc3OC(C)(C)[C@H]2O)ccc1=O` (stereo in doubt; 14a) here?
Answer: 124 mmHg
